Measurements: ChEMBL document CHEMBL1140193, “Synthesis and anti-inflammatory evaluation of methylene bridged benzofuranyl imidazo[2,1-b][1,3,4]thiadiazoles” (Eur J Med Chem, 2008)

Experiments:
[1] = tested on: Rattus norvegicus; test: Antiinflammatory activity in Wistar albino rat assessed as inhibition of carrageenan-induced paw oedema at 100 mg/kg, po measured 4 hrs after carrageenan challenge; assay type: functional
In short: (§1)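 Albino rats, 6 per group, dosed orally at 100 mg kg^-1; ibuprofen 100 mg kg^-1 as standard. One hour after dosing, 0.1 ml of 1% carrageenan with 2% gum acacia in normal saline injected subplantar into the right hind paw. Paw volume measured by plethysmometer; % inhibition versus control calculated. One-way ANOVA with Dunnett's t test.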

[2] = tested on: Rattus norvegicus; test: Analgesic activity in Wistar albino rat […] assessed as reaction time for tail withdrawal at 100 mg/kg, po after 30 mins by tail flick method; assay type: functional
[3] = tested on: Rattus norvegicus; test: Toxicity in Wistar albino rat assessed as induction of sedation up to 3 g/kg, po after 8 hrs; assay type: organism-based; conditions: in vivo, 3000 mg/kg
In short: (§2)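 Acute toxicity: albino rats of either sex in groups of six, oral doses from 100 up to 3000 mg kg^-1. Rats observed continuously for 8 h for changes in motor activity, ataxia, tremors, convulsions, sedation and lacrimation. Ulceration and haemorrhagic spots also inspected.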

[4] = tested on: Rattus norvegicus; test: Toxicity in Wistar albino rat assessed as mortality up to 3 g/kg, po after 24 hrs; assay type: organism-based; conditions: in vivo, 3000 mg/kg
In short: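 Albino rats of either sex, six per group, dosed orally from 100 up to 3000 mg kg^-1 body weight. Animals were watched continuously for 8 h for signs of acute toxicity such as altered motor activity, ataxia, tremors, convulsions, sedation and lacrimation, and were checked for mortality over a 24 h period. Food was withheld for 12 h before dosing.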

[5] = tested on: Rattus norvegicus; test: Antiinflammatory activity in Wistar albino rat assessed as inhibition of carrageenan-induced paw oedema at 100 mg/kg, po measured 3 hrs after carrageenan challenge; assay type: functional; in short: as §1
[6] = tested on: Rattus norvegicus; test: Toxicity in Wistar albino rat assessed as induction of haemorrhagic spots up to 3 g/kg, po after 8 hrs; assay type: organism-based; conditions: in vivo, 3000 mg/kg; in short: as §2
[7] = tested on: Rattus norvegicus; test: Analgesic activity in Wistar albino rat […] assessed as reaction time for tail withdrawal at 100 mg/kg, po after 180 mins by tail flick method; assay type: functional
[8] = tested on: Rattus norvegicus; test: Toxicity in Wistar albino rat assessed as effect on motor activity up to 3 g/kg, po after 8 hrs; assay type: organism-based; conditions: in vivo, 3000 mg/kg; in short: as §2
[9] = tested on: Rattus norvegicus; test: Antiinflammatory activity in Wistar albino rat assessed as inhibition of carrageenan-induced paw oedema at 100 mg/kg, po measured 2 hrs after carrageenan challenge; assay type: functional; in short: as §1
[10] = tested on: Rattus norvegicus; test: Analgesic activity in Wistar albino rat […] assessed as increase in reaction time for tail withdrawal at 100 mg/kg, po after 180 mins by tail flick method; assay type: functional
[11] = tested on: Rattus norvegicus; test: Analgesic activity in Wistar albino rat […] assessed as increase in reaction time for tail withdrawal at 100 mg/kg, po after 300 mins by tail flick method; assay type: functional
In short: (§3)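 Rat tail-flick test: latency for the rat to withdraw its tail from hot water at 55 ± 0.5 °C. Drugs given orally. Reaction time in seconds read at 60, 90, 120 and 300 min after dosing. Treated animals compared with control and with a nimesulide standard. Wistar albino rats, 150-200 g, either sex; food withdrawn 12 h before and during testing.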

[12] = tested on: Rattus norvegicus; test: Antiinflammatory activity in Wistar albino rat assessed as inhibition of carrageenan-induced paw oedema at 100 mg/kg, po measured 0.5 hrs after carrageenan challenge; assay type: functional; in short: as §1
[13] = tested on: Rattus norvegicus; test: Antiinflammatory activity in Wistar albino rat assessed as inhibition of carrageenan-induced paw oedema at 100 mg/kg, po measured 5 hrs after carrageenan challenge; assay type: functional; in short: as §1
[14] = tested on: Rattus norvegicus; test: Antiinflammatory activity in Wistar albino rat assessed as inhibition of carrageenan-induced paw oedema at 100 mg/kg, po measured 1 hr after carrageenan challenge; assay type: functional; in short: as §1
[15] = tested on: Rattus norvegicus; test: Toxicity in Wistar albino rat assessed as induction of gastric ulceration up to 3 g/kg, po after 8 hrs; assay type: organism-based, Stomach; conditions: in vivo, 3000 mg/kg; in short: as §2
[16] = tested on: Rattus norvegicus; test: Analgesic activity in Wistar albino rat […] assessed as reaction time for tail withdrawal at 100 mg/kg, po after 120 mins by tail flick method; assay type: functional; in short: as §3
[17] = tested on: Rattus norvegicus; test: Analgesic activity in Wistar albino rat […] assessed as reaction time for tail withdrawal at 100 mg/kg, po after 60 mins by tail flick method; assay type: functional; in short: as §3
[18] = tested on: Rattus norvegicus; test: Analgesic activity in Wistar albino rat […] assessed as reaction time for tail withdrawal at 100 mg/kg, po after 300 mins by tail flick method; assay type: functional; in short: as §3
[19] = tested on: Rattus norvegicus; test: Toxicity in Wistar albino rat assessed as induction of convulsions and tremors up to 3 g/kg, po after 8 hrs; assay type: organism-based; conditions: in vivo, 3000 mg/kg; in short: as §2

SMILES | inhibition in vivo at 100 mg/kg [1] [%] | Activity [2] [s] | Activity [3] | Activity [4] | inhibition in vivo at 100 mg/kg [5] [%] | Activity [6] | Activity [7] [s] | Activity [8] | inhibition in vivo at 100 mg/kg [9] [%] | Activity [10] [%] | Activity [11] [%] | inhibition in vivo at 100 mg/kg [12] [%] | inhibition in vivo at 100 mg/kg [13] [%] | inhibition in vivo at 100 mg/kg [14] [%] | Activity [15] | Activity [16] [s] | Activity [17] [s] | Activity [18] [s] | Activity [19]
Cc1ccc2c(Cc3nn4cc(-c5ccc([N+](=O)[O-])cc5)nc4s3)coc2c1 | 45.7 | 4.65 | Non-toxic | Non-toxic | 40.9 | Non-toxic | 9.9 | Non-toxic | 24.3 | 268.98 | 211.21 | 0 | 49.8 | 13.4 | Non-toxic | 9.567 | 7.4 | 8.35 | Non-toxic
CS(=O)(=O)Nc1ccc([N+](=O)[O-])cc1Oc1ccccc1 [NIMESULIDE] |  | 5.1 |  |  |  |  | 9.683 |  |  | 260.9 | 218.67 |  |  |  |  | 8.65 | 7.683 | 8.55 | 
Cc1ccc2c(Cc3nn4c(CO)c(-c5ccc(Cl)cc5)nc4s3)coc2c1 | 54.3 | 3.65 | Non-toxic | Non-toxic | 45.9 | Non-toxic | 7.133 | Non-toxic | 28.9 | 165.85 | 102.49 | 9.61 | 58.9 | 14.5 | Non-toxic | 5.467 | 4.35 | 5.433 | Non-toxic
Cc1ccc2c(Cc3nn4c(CN5CCOCC5)c(-c5ccc(Br)cc5)nc4s3)coc2c1 | 51.2 | 3.5 | Non-toxic | Non-toxic | 43.4 | Non-toxic | 8.15 | Non-toxic | 31.7 | 203.76 | 172.08 | 8.38 | 52.7 | 12.4 | Non-toxic | 6.45 | 4.067 | 7.3 | Non-toxic
Cc1ccc2c(Cc3nn4c(C=O)c(-c5ccc(Cl)cc5)nc4s3)coc2c1 | 47.2 | 3.55 | Non-toxic | Non-toxic | 42.5 | Non-toxic | 7.867 | Non-toxic | 24.3 | 193.21 | 142.89 | 3.6 | 48.8 | 11.4 | Non-toxic | 6.667 | 5.35 | 6.517 | Non-toxic
Cc1ccc2c(Cc3nn4c(CN5CCOCC5)c(-c5ccc(Cl)cc5)nc4s3)coc2c1 | 48 | 3.767 | Non-toxic | Non-toxic | 43.4 | Non-toxic | 8.2 | Non-toxic | 28.9 | 205.62 | 159.03 | 4.77 | 50.4 | 15.5 | Non-toxic | 6.767 | 5.45 | 6.95 | Non-toxic
Cc1ccc2c(Cc3nn4c(CO)c(-c5ccc(Br)cc5)nc4s3)coc2c1 | 44.9 | 3.667 | Non-toxic | Non-toxic | 36.6 | Non-toxic | 7.4 | Non-toxic | 13.1 | 177.3 | 126.12 | 2.38 | 47.3 | 7.2 | Non-toxic | 5.917 | 4.583 | 6.067 | Non-toxic
Cc1ccc2c(Cc3nn4c(CN5CCOCC5)c(-c5ccc([N+](=O)[O-])cc5)nc4s3)coc2c1 | 48 | 3.6 | Non-toxic | Non-toxic | 41.6 | Non-toxic | 9.3 | Non-toxic | 24.3 | 246.62 | 199.4 | 3.6 | 51.2 | 5.19 | Non-toxic | 8.433 | 5.933 | 8.033 | Non-toxic
Cc1ccc2c(Cc3nn4c(C#N)c(-c5ccc(Cl)cc5)nc4s3)coc2c1 | 51.2 | 3.7 | Non-toxic | Non-toxic | 43.4 | Non-toxic | 8.25 | Non-toxic | 28 | 207.49 | 167.12 | 4.77 | 53.5 | 13.4 | Non-toxic | 6.617 | 4.067 | 7.167 | Non-toxic
Cc1ccc2c(Cc3nn4cc(-c5ccc(Cl)cc5)nc4s3)coc2c1 | 55.9 | 3.483 | Non-toxic | Non-toxic | 51.7 | Non-toxic | 9.633 | Non-toxic | 42.1 | 259.03 | 196.31 | 8.38 | 58.1 | 13.4 | Non-toxic | 8.75 | 4.033 | 7.95 | Non-toxic
CC(C)Cc1ccc(C(C)C(=O)O)cc1 (centres undefined) [IBUPROFEN] | 66.1 |  |  |  | 60 |  |  |  | 42.9 |  |  | 42.1 | 72.9 | 42.3 |  |  |  |  | 
